Assay results reported in ChEMBL document CHEMBL5058577, “EUbOPEN Chemogenomics Library 2 (Multiplex)” (2022).

System: U2OS
Experiment: Multiplex assay against U2OS
Assay type: toxicity, cell-based
Details: human
Summary of the method: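 On a CQ1 microscope at 37°C and 5% CO2, live cells were imaged after compound addition. They had been stained at seeding with Hoechst33342, BioTracker Green Microtubule Cytoskeleton Dye, MitoTracker Red and Annexin V Alexa Fluor 680. CellPathfinder machine-learning gating assigned cells to Hoechst high-intensity objects or normal cells, normal cells to healthy, pyknosed or fragmented nuclei, and pyknosed cells to mitotic or apoptotic. Tubulin, mitochondrial-mass and membrane-permeability phenotypes are per cents of healthy-nucleus cells.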

[1] = 12 h, 1 µM, compound concentration 1 uM, replicate 1
[2] = 12 h, 1 µM, compound concentration 1 uM, replicate 2
[3] = 12 h, 10 µM, compound concentration 10 uM, replicate 1
[4] = 12 h, 10 µM, compound concentration 10 uM, replicate 2
[5] = 24 h, 1 µM, compound concentration 1 uM, replicate 1
[6] = 24 h, 1 µM, compound concentration 1 uM, replicate 2
[7] = 24 h, 10 µM, compound concentration 10 uM, replicate 1
[8] = 24 h, 10 µM, compound concentration 10 uM, replicate 2
[9] = 48 h, 1 µM, compound concentration 1 uM, replicate 1
[10] = 48 h, 1 µM, compound concentration 1 uM, replicate 2
[11] = 48 h, 10 µM, compound concentration 10 uM, replicate 1
[12] = 48 h, 10 µM, compound concentration 10 uM, replicate 2

For COc1ccc2[nH]c(I)c(CCNC(C)=O)c2c1 [IODOMELATONIN], the “Population Apoptotic (%)” value [1] was 68%, the “Population Fragmented Nuclei (%)” value [1] was 19% and the “Population Healthy Nuclei (%)” value [1] was 74%. For the same molecule, the “Population Hoechst High Intensity Objects (%)” value [1] was 2%, the “Population Membrane Permeable-Phenotype (%)” value [1] was 4% and the “Population Mitochondria Different-Phenotype (%)” value [1] was 3%. The “Population Mitotic Cells (%)” value [1] was 31%, the “Population Normal (%)” value [1] was 97% and the “Population Pyknosed Nuclei (%)” value [1] was 5%. The “Population Tubulin-Different-Phenotype (%)” value [1] was 1%, the “Total Cell Count” value [1] was 282 and the “Population Apoptotic (%)” value [2] was 37%. The “Population Fragmented Nuclei (%)” value [2] was 11%, the “Population Healthy Nuclei (%)” value [2] was 83% and the “Population Hoechst High Intensity Objects (%)” value [2] was 0%. The “Population Membrane Permeable-Phenotype (%)” value [2] was 5%, the “Population Mitochondria Different-Phenotype (%)” value [2] was 1% and the “Population Mitotic Cells (%)” value [2] was 62%. The “Population Normal (%)” value [2] was 99%, the “Population Tubulin-Different-Phenotype (%)” value [2] was 2% and the “Total Cell Count” value [2] was 156. The “Population Apoptotic (%)” value [3] was 77%, the “Population Fragmented Nuclei (%)” value [3] was 25% and the “Population Healthy Nuclei (%)” value [3] was 64%. The “Population Hoechst High Intensity Objects (%)” value [3] was 3%, the “Population Membrane Permeable-Phenotype (%)” value [3] was 2% and the “Population Mitochondria Different-Phenotype (%)” value [3] was 1%. The “Population Mitotic Cells (%)” value [3] was 22%, the “Population Normal (%)” value [3] was 96% and the “Population Pyknosed Nuclei (%)” value [3] was 9%. For the same molecule, the “Population Tubulin-Different-Phenotype (%)” value [3] was 1%, the “Total Cell Count” value [3] was 231 and the “Population Apoptotic (%)” value [4] was 80%. The “Population Fragmented Nuclei (%)” value [4] was 41%, the “Population Healthy Nuclei (%)” value [4] was 54% and the “Population Hoechst High Intensity Objects (%)” value [4] was 0%. The “Population Membrane Permeable-Phenotype (%)” value [4] was 10%, the “Population Mitochondria Different-Phenotype (%)” value [4] was 6% and the “Population Mitotic Cells (%)” value [4] was 20%. The “Population Normal (%)” value [4] was 99%, the “Population Pyknosed Nuclei (%)” value [4] was 3% and the “Population Tubulin-Different-Phenotype (%)” value [4] was 2%. The “Total Cell Count” value [4] was 134, the “Population Apoptotic (%)” value [5] was 86% and the “Population Fragmented Nuclei (%)” value [5] was 16%. The “Population Healthy Nuclei (%)” value [5] was 75%, the “Population Hoechst High Intensity Objects (%)” value [5] was 1% and the “Population Membrane Permeable-Phenotype (%)” value [5] was 3%. The “Population Mitochondria Different-Phenotype (%)” value [5] was 1%, the “Population Mitotic Cells (%)” value [5] was 13% and the “Population Normal (%)” value [5] was 98%. For the same molecule, the “Population Pyknosed Nuclei (%)” value [5] was 8%, the “Population Tubulin-Different-Phenotype (%)” value [5] was 2% and the “Total Cell Count” value [5] was 354. For the same molecule, the “Population Apoptotic (%)” value [6] was 80%, the “Population Fragmented Nuclei (%)” value [6] was 15% and the “Population Healthy Nuclei (%)” value [6] was 78%. The “Population Membrane Permeable-Phenotype (%)” value [6] was 8%, the “Population Mitochondria Different-Phenotype (%)” value [6] was 0% and the “Population Mitotic Cells (%)” value [6] was 20%. The “Population Pyknosed Nuclei (%)” value [6] was 5%, the “Total Cell Count” value [6] was 179 and the “Population Apoptotic (%)” value [7] was 95%. The “Population Fragmented Nuclei (%)” value [7] was 25%, the “Population Healthy Nuclei (%)” value [7] was 66% and the “Population Hoechst High Intensity Objects (%)” value [7] was 1%. For the same molecule, the “Population Membrane Permeable-Phenotype (%)” value [7] was 4%, the “Population Mitochondria Different-Phenotype (%)” value [7] was 1% and the “Population Mitotic Cells (%)” value [7] was 4%. The “Population Normal (%)” value [7] was 98%, the “Population Pyknosed Nuclei (%)” value [7] was 8% and the “Population Tubulin-Different-Phenotype (%)” value [7] was 1%. The “Total Cell Count” value [7] was 273, the “Population Apoptotic (%)” value [8] was 88% and the “Population Fragmented Nuclei (%)” value [8] was 34%. For the same molecule, the “Population Healthy Nuclei (%)” value [8] was 59%, the “Population Membrane Permeable-Phenotype (%)” value [8] was 7% and the “Population Mitochondria Different-Phenotype (%)” value [8] was 5%. The “Population Mitotic Cells (%)” value [8] was 11%, the “Population Pyknosed Nuclei (%)” value [8] was 5% and the “Population Tubulin-Different-Phenotype (%)” value [8] was 2%. The “Total Cell Count” value [8] was 153, the “Population Apoptotic (%)” value [9] was 92% and the “Population Fragmented Nuclei (%)” value [9] was 12%. The “Population Healthy Nuclei (%)” value [9] was 79%, the “Population Hoechst High Intensity Objects (%)” value [9] was 1% and the “Population Membrane Permeable-Phenotype (%)” value [9] was 5%. The “Population Mitochondria Different-Phenotype (%)” value [9] was 2%, the “Population Mitotic Cells (%)” value [9] was 7% and the “Population Normal (%)” value [9] was 98%. The “Population Pyknosed Nuclei (%)” value [9] was 7%, the “Population Tubulin-Different-Phenotype (%)” value [9] was 3% and the “Total Cell Count” value [9] was 509. For the same molecule, the “Population Apoptotic (%)” value [10] was 86%, the “Population Fragmented Nuclei (%)” value [10] was 13% and the “Population Healthy Nuclei (%)” value [10] was 81%. For the same molecule, the “Population Membrane Permeable-Phenotype (%)” value [10] was 4%, the “Population Mitotic Cells (%)” value [10] was 13% and the “Population Pyknosed Nuclei (%)” value [10] was 5%. The “Total Cell Count” value [10] was 284, the “Population Apoptotic (%)” value [11] was 97% and the “Population Fragmented Nuclei (%)” value [11] was 21%. The “Population Healthy Nuclei (%)” value [11] was 68%, the “Population Hoechst High Intensity Objects (%)” value [11] was 2% and the “Population Membrane Permeable-Phenotype (%)” value [11] was 5%. For the same molecule, the “Population Mitochondria Different-Phenotype (%)” value [11] was 0%, the “Population Mitotic Cells (%)” value [11] was 2% and the “Population Normal (%)” value [11] was 97%. The “Population Pyknosed Nuclei (%)” value [11] was 9%, the “Population Tubulin-Different-Phenotype (%)” value [11] was 2% and the “Total Cell Count” value [11] was 373. The “Population Apoptotic (%)” value [12] was 100%, the “Population Fragmented Nuclei (%)” value [12] was 29% and the “Population Healthy Nuclei (%)” value [12] was 65%. The “Population Hoechst High Intensity Objects (%)” value [12] was 0%, the “Population Membrane Permeable-Phenotype (%)” value [12] was 7% and the “Population Mitochondria Different-Phenotype (%)” value [12] was 5%. For the same molecule, the “Population Mitotic Cells (%)” value [12] was 0%, the “Population Normal (%)” value [12] was 99% and the “Population Pyknosed Nuclei (%)” value [12] was 5%. For the same molecule, the “Population Tubulin-Different-Phenotype (%)” value [12] was 4% and the “Total Cell Count” value [12] was 209.
